Results taken from ChEMBL document CHEMBL3877288, “Identification and biochemical characterization of DC07090 as a novel potent small molecule inhibitor against human enterovirus 71 3C protease by structure-based virtual screening” (Eur J Med Chem, 2016).
Blank lines part the entries; values can stand above or below the molecule they belong to. Calls of active or inactive are those of the source. No cut-off for these calls is given here.

Columns and labels:
Enterovirus A71 [1] = experiment: Antiviral activity against EV71 infected in human RD cells assessed as protection against virus infection after 72 hrs by MTS assay; type: functional, cell-based; details: Enterovirus A
Enterovirus A71 [2] = experiment: Inhibition of recombinant N-terminal 6His-tagged EV71 3C protease expressed in Escherichia coli Rosetta using substrate Dabcyl-RTATVQGPSLDFE-Edans at 50 uM after 30 mins by fluorescence assay
Method in brief: (§1)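 Preincubated with compound in DMSO for 30 min at 30 °C. Ex 340/Em 500 nm; initial velocity over the first 600 s. Inhibition relative to DMSO control; mean of three experiments. IC50 from serial dilutions.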

[3] = Inhibition of recombinant N-terminal 6His-tagged EV71 3C protease expressed in Escherichia coli Rosetta using substrate Dabcyl-RTATVQGPSLDFE-Edans preincubated for 30 mins followed by substrate addition; design: species or system Enterovirus A71; method in brief: as §1
Enterovirus A71 [4] = experiment: Ratio of IC50 for recombinant N-terminal 6His-tagged EV71 3C protease to IC50 for EV71 3C protease F25W mutant
Coxsackievirus = experiment: Antiviral activity against Coxsackievirus A16 assessed as reduction in viral replication after 72 hrs by CellTiter-glo luminescent cell viability assay; type: functional; details: A16, 72 h
Method in brief: (§2)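 RD cells seeded at 1 × 10^4/mL in DMEM with 10% FBS and antibiotics, grown 24 h at 37 °C, 5% CO2. Virus (EV71 50 TCID50; CVA16 100 TCID50) mixed with serial compound dilutions, added to cells and held 72 h at 37 °C. Protection read by CellTiter-Glo luminescence. EC50 is the concentration cutting virus-induced cell death by 50% versus virus control. Triplicate, run at least twice.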

[5] = Binding affinity to EV71 3C protease F25W mutant after 1 hr by intrinsic fluorescence quenching assay; design: species or system Enterovirus A71
Enterovirus A71 [6] = experiment: Ratio of IC50 for recombinant N-terminal 6His-tagged EV71 3C protease to IC50 for EV71 3C protease A144S mutant
Enterovirus A71 [7] = experiment: Inhibition of EV71 3C protease F25A mutant using substrate Dabcyl-RTATVQGPSLDFE-Edans at 0.1 to 10 uM preincubated for 30 mins followed by substrate addition by fluorescence assay
Enterovirus A71 [8] = experiment: Antiviral activity against EV71 assessed as reduction in viral replication after 72 hrs by CellTiter-glo luminescent cell viability assay; type: functional; details: Enterovirus A; method in brief: as §2
Enterovirus A71 [9] = experiment: (§3) Binding affinity to recombinant N-terminal 6His-tagged EV71 3C protease expressed in Escherichia coli Rosetta after 1 hr by intrinsic fluorescence quenching assay
Method in brief: (§4)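 Compound dilutions were mixed with 2 µM 3Cpro (wild type or mutants) for 1 h on ice, then held 5 min in the dark in a 1 cm quartz cell. Trp emission spectra recorded from 300 to 400 nm at 25 °C, with maximum at 340 nm. Kd derived from dose-dependent quenching.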

[10] = as §3; design: species or system Enterovirus A71; method in brief: as §4
[11] = Binding affinity to EV71 3C protease A144S mutant after 1 hr by intrinsic fluorescence quenching assay; design: species or system Enterovirus A71
[12] = Inhibition of EV71 3C protease F25W mutant using substrate Dabcyl-RTATVQGPSLDFE-Edans at 0.1 to 10 uM preincubated for 30 mins followed by substrate addition by fluorescence assay; design: species or system Enterovirus A71
[13] = Binding affinity to EV71 3C protease F25A mutant after 1 hr by intrinsic fluorescence quenching assay; design: species or system Enterovirus A71
[14] = Inhibition of EV71 3C protease A144S mutant using substrate Dabcyl-RTATVQGPSLDFE-Edans preincubated for 30 mins followed by substrate addition by fluorescence assay; design: species or system Enterovirus A71
[15] = Cytotoxicity against human RD cells after 48 hrs by CellTiter-glo luminescent cell viability assay; type: toxicity, cell-based
Method in brief: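 RD cells plated at 1 × 10^3 per well in DMEM with 10% FBS and antibiotics, cultured overnight at 37 °C, 5% CO2. Compound added at 0–200 µM (final) for 48 h at 37 °C. CellTiter-Glo luminescence read. Inhibition = 1 − RLU(treated)/RLU(cell control) × 100%. CC50 obtained by regression analysis.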

[16] = Competitive inhibition of recombinant N-terminal 6His-tagged EV71 3C protease expressed in Escherichia coli Rosetta using substrate Dabcyl-RTATVQGPSLDFE-Edans by Dixon plot; design: species or system Enterovirus A71
Method in brief: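 Same fluorogenic 3Cpro activity assay (8 µM enzyme, 30 min preincubation at 30 °C, Ex 340/Em 500 nm, initial rates) run at inhibitor 0–20 µM and substrate 40–150 µM. Mechanism assigned from Lineweaver–Burk plots; Ki obtained from Dixon plots.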

[17] = Binding affinity to recombinant N-terminal 6His-tagged EV71 3C protease expressed in Escherichia coli Rosetta by surface plasmon resonance assay; design: species or system Enterovirus A71
Method in brief: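 Compound concentrations in HBS-EP were injected at 30 µL/min for 60 s, with 120 s dissociation, on a Biacore 3000. Kd fitted with a 1:1 Langmuir model.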

Enterovirus A71 [18] = experiment: Antiviral activity against EV71 infected in human RD cells assessed as reduction in viral plaque formation after 1 hr by crystal violet staining method; type: functional, cell-based; details: Enterovirus A
Enterovirus A71 [19] = experiment: Antiviral activity against EV71 infected in human RD cells assessed as protection against virus-induced cytopathic effect after 48 hrs by MTS assay; type: functional, cell-based; details: Enterovirus A
Enterovirus A71 [20] = experiment: Antiviral activity against EV71 infected in African green monkey Vero cells after 48 hrs by plaque assay; type: functional, cell-based; details: Enterovirus A
[21] = Cytotoxicity against African green monkey Vero cells after 48 hrs by MTT assay; type: toxicity, cell-based; details: chlorocebus sabaeus

inhibition (Enterovirus A71 [2]): < 5%
SMILES: Cc1cccc(CNc2ccc(-c3nc4nc(C)ccc4o3)cc2F)n1

inhibition (Enterovirus A71 [2]): 68.1%
IC50 [3]: 40.1 µM
SMILES: Cc1cccc(CNc2ccc(-c3nc4ncccc4o3)cc2)n1

inhibition (Enterovirus A71 [2]): 34.7%
SMILES: Cc1cccc(CNc2ccc(-c3nc4ncccc4o3)cc2Cl)n1

inhibition (Enterovirus A71 [2]): 104%
IC50 [3]: 2.62 µM
SMILES: CCOC(=O)/C=C/[C@H](C[C@@H]1CCNC1=O)NC(=O)[C@@H](CC(=O)[C@@H](NC(=O)c1cc(C)on1)C(C)C)Cc1ccc(F)cc1 [RUPINTRIVIR]
EC50 (Coxsackievirus): 0.00565 µM

inhibition (Enterovirus A71 [2]): < 5%
SMILES: Cc1cccc(CNc2ccc(-c3nc4nc(C)ccc4o3)cc2)n1

EC50 (Enterovirus A71 [18]): 84.5 µM
SMILES: O=c1c(O)c(-c2ccc(O)c(O)c2)oc2cc(O)ccc12 [FISETIN]

inhibition (Enterovirus A71 [2]): < 5%
SMILES: Fc1cc(-c2nc3ncccc3o2)ccc1NCc1ccccn1

inhibition (Enterovirus A71 [2]): 6.96%
SMILES: Cc1ccc2oc(-c3ccc(NCc4ccccn4)c(Cl)c3)nc2n1

inhibition (Enterovirus A71 [2]): 11.9%
SMILES: Cc1ccc2oc(Cc3ccc(NCc4ccccn4)cc3)nc2n1

inhibition (Enterovirus A71 [2]): 18.6%
SMILES: Cc1cccc(CNc2ccc(-c3nc4nc(C)ccc4o3)cc2Cl)n1

inhibition (Enterovirus A71 [2]): 73.7%
IC50 [3]: 48 µM
SMILES: c1ccc(CNc2ccc(Cc3nc4ncccc4o3)cc2)nc1

EC50 (Enterovirus A71 [18]): 110 µM
SMILES: C[C@@H]1O[C@@H](OC[C@H]2O[C@@H](Oc3c(-c4ccc(O)c(O)c4)oc4cc(O)cc(O)c4c3=O)[C@H](O)[C@@H](O)[C@@H]2O)[C@H](O)[C@H](O)[C@H]1O [RUTIN]

inhibition (Enterovirus A71 [2]): 7.42%
SMILES: Cc1cccc(CNc2ccc(Cc3nc4nc(C)ccc4o3)cc2)n1

The remaining lines, values behind:

SMILES: O=c1cc(-c2ccccc2)oc2cc(O)cc(O)c12 [CHRYSIN]
EC50 (Enterovirus A71 [1]): 15.9 µM

SMILES: Cc1ccc2oc(-c3ccc(NCc4ccccn4)c(F)c3)nc2n1
inhibition (Enterovirus A71 [2]): 6.72%

SMILES: c1ccc(CNc2ccc(-c3nc4ncccc4o3)cc2)nc1
Ratio IC50 (Enterovirus A71 [4]): 9.5
EC50 (Coxsackievirus): 27.8 µM
Kd [5]: 12.1 µM
Ratio IC50 (Enterovirus A71 [6]): 2.2
inhibition (Enterovirus A71 [7]): Active
EC50 (Enterovirus A71 [8]): 22.1 µM
Activity (Enterovirus A71 [9]): Dose-dependent effect
Kd [10]: 13.4 µM
Kd [11]: 6.37 µM
inhibition (Enterovirus A71 [2]): 80.2%
IC50 [12]: 2.28 µM
Kd [13]: 25 µM
IC50 [14]: 9.73 µM
CC50 at 48 h [15]: > 200 µM
Ki [16]: 23.3 µM
Kd [17]: 16.5 µM
IC50 [3]: 21.7 µM

SMILES: Cc1ccc2oc(-c3ccc(NCc4ccccn4)cc3)nc2n1
inhibition (Enterovirus A71 [2]): 19.2%

SMILES: Cc1cccc(CNc2ccc(-c3nc4ncccc4o3)cc2F)n1
inhibition (Enterovirus A71 [2]): 19.2%

SMILES: COc1cc(-c2cc(=O)c3c(O)cc(OP(=O)(OC(C)C)OC(C)C)cc3o2)cc(OC)c1O
EC50 (Enterovirus A71 [1]): 9.06 µM

SMILES: O=c1cc(-c2ccc(O)c(O)c2)oc2cc(O[C@@H]3O[C@H](CO)[C@@H](O)[C@H](O)[C@H]3O)cc(O)c12 [GALUTEOLIN]
EC50 (Enterovirus A71 [19]): 430 µM

SMILES: C#C[C@@]1(O)[C@H](O)[C@@H](CO)O[C@H]1n1ccc2c(N)ncnc21
EC50 (Enterovirus A71 [20]): 0.67 µM
CC50 at 48 h [21]: 120 µM
EC50 (Enterovirus A71 [8]): 0.17 µM

SMILES: Cc1cccc(CNc2ccc(Cc3nc4ncccc4o3)cc2)n1
inhibition (Enterovirus A71 [2]): 60%
IC50 [3]: 31.6 µM

SMILES: Clc1cc(-c2nc3ncccc3o2)ccc1NCc1ccccn1
inhibition (Enterovirus A71 [2]): 6.65%
